Shown are actives, neighbours in structure and some others; about 1.7% of the full set was active somewhere.
PfHsp90 set2 = growth inhibition of PfHsp90-expressing yeast, primary screen, antimalarial PfHsp90 inhibitor project, S. cerevisiae, BacTiter-Glo luminescence, single point, set 2; BacTiter-Glo ATP, 48 h; yeast lacking PDR1 and PDR3 efflux regulators; inhibition, % at 9.4 µM; 0.32% of 310,000 active; AID 504621, 2011;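 active means every replicate shows inhibition above about 80%, whatever the replicate mean, limit read from the data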;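 further: 0% = DMSO neutral controls and 100% = 20 µM radicicol positive controls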
Rtt109 HAT inh = inhibitors of C. albicans Rtt109/Vps75 HAT, primary screen, biochemical, ThioGlo CoA-SH fluorescence, plate reader; inhibition, % at 34.9 µM; 0.16% of 330,000 active; purified Rtt109/Vps75, 4 h; Histone acetyltransferase RTT109 (Candida albicans (strain SC5314 / ATCC MYA-2876)), …; AID 540336, 2011;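 active means inhibition of at least 50% in every replicate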
Target sequence (Q5AAJ8 whole entry, looked up): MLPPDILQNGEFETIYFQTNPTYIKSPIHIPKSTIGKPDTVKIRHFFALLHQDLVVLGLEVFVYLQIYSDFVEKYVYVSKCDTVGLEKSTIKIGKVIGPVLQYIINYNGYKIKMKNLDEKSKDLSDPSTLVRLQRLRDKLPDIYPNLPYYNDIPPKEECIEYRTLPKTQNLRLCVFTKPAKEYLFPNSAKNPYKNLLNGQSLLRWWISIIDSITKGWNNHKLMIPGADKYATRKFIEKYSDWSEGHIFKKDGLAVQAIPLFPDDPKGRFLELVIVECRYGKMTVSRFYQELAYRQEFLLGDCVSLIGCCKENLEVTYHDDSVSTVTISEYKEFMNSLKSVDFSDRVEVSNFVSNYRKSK
SKKanGAS inh = S. pyogenes SKKanGAS growth inhibitors in kanamycin, primary screen, streptokinase expression inhibitor project, SKKanGAS strain, BacTiter-Glo luminescence. 6 h. inhibition, % at 7.5 µM. 1.3% of 300,000 active. AID 1662, 2009;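 active means mean replicate score, as percent of positive control median, at least 50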;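 further: strain carries kanamycin resistance gene driven by streptokinase promoter and grows in 40 µg/ml kanamycin; loss of luminescence reflects streptokinase promoter inhibition or plain growth inhibition; 0% = median of DMSO wells and 100% = positive control at its reference dose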
FN deposition inh = inhibitors of fibronectin matrix deposition, primary screen, AH1F cells, Alexa488-fibronectin fluorescence, plate reader; AH1F fibroblasts, overnight; inhibition, % at 12.6 µM; 0.086% of 350,000 active;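 active means mean inhibition across replicates of 30% or more, regardless of how many single replicates reach that level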;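 further: positive control wells lacked labelled fibronectin entirely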
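Material – AH1F fibroblast monolayer, labelled fibronectin deposition · Reagent – labelled fibronectin 24 nM · Timing – 1 h adhesion, overnight exposure · Measured by – fluorescence at 485 nm excitation, 525 nm emission · Read-out – inhibition of fibronectin deposition signal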
PglD inh = C. jejuni PglD acetyltransferase inhibitors, primary screen, biochemical, DTNB colorimetric, single point; 0.098% of 360,000 active; purified PglD enzyme, DTNB colorimetric CoA detection; inhibition, % at 12.5 µM; UDP-N-acetylbacillosamine N-acetyltransferase PglD (Campylobacter jejuni); AID 602405, 2012; in the data active means inhibition above about 16%, passing the limit was not always enough
CSC inhib = cancer stem cell viability inhibitors, primary screen, luminescence. inhibition, % at 7.5 µM. AID 2717, 2010. cancer stem cell-like cells viability. 1.1% of 300,000 active; in the data active means inhibition above about 75%; tested in HMLE shEcad cells
* = called active by the depositor; u = inconclusive; x = not tested or not shown; + = active, no number.

SMILES | PfHsp90 set2 | Rtt109 HAT inh | SKKanGAS inh | FN deposition inh | PglD inh | CSC inhib
C[C@H](CO)N1C[C@H](C)[C@@H](CN(C)Cc2ccc(C(=O)Nc3ccccc3N)cc2)Oc2c(NC(=O)c3cnccn3)cccc2C1=O | x | x | x | -1 | 2 | x
O=C(N/N=C/c1ccc(O)cc1O)/C(=C/c1ccccc1)CCO | -11 | -4 | 29 | 4 | -1 | 97*
C[C@H](CO)N1C[C@H](C)[C@@H](CN(C)S(=O)(=O)c2ccc(Cl)cc2)Oc2c(NC(=O)c3nc4ccccc4s3)cccc2C1=O | x | x | x | -13 | 1 | x
O=C(C1CC1)N1C[C@H]2[C@@H](c3ccccc31)[C@@H](CO)N2C(=O)c1ccccn1 | x | x | x | x | 2 | x
CO[C@@H]1CN(C)C(=O)c2ccc(NC(=O)C3CCCCC3)cc2OC[C@H](C)N(C(=O)c2ccccc2)C[C@@H]1C | x | x | x | 10 | -3 | x
S=c1[nH]cc(-c2ccc(Cl)cc2)n1Cc1ccccc1 | -2 | -7 | 4 | -8 | 11 | -2
Cc1noc(C)c1S(=O)(=O)Nc1ccc2c(c1)C(=O)N([C@H](C)CO)C[C@@H](C)[C@H](CN(C)Cc1ccc(C(=O)O)cc1)O2 | x | x | x | x | 9 | x
N#CC(C(=O)CCN1C(=O)C2CC=CCC2C1=O)c1nc2ccccc2[nH]1 (centres undefined) | -6 | -2 | -1 | 4 | -1 | x
CC(=O)/C(=N/Nc1ccccc1Cl)Sc1nnc(C(O)c2ccccc2)n1-c1ccccc1 (centres undefined) | 1 | -3 | -2 | -3 | 1 | -7
CCN(c1ccccc1)S(=O)(=O)c1ccc(C(=O)Nc2nnc(-c3ccco3)o2)cc1 | x | 10 | 63* | 4 | x | 87*
NC(N)=N/N=C/c1ccc(OCc2ccccc2)c(OCc2ccccc2)c1 | -21 | 79* | u | 2 | -4 | 2
O=C(CSc1nc2c(cnn2-c2ccccc2)c(=O)[nH]1)N1N=C(c2cccs2)CC1c1ccc(F)cc1 (centres undefined) | -65 | -3 | 51* | 5 | 2 | 4
CCNC(=O)C[C@@H]1CC[C@@H]2[C@H](COc3ccc(NC(=O)C4CCOCC4)cc3C(=O)N2C)O1 | x | x | x | -17 | -2 | x
Nc1ccc(-c2nc3ccccc3s2)cn1 | -11 | 6 | -5 | 14 | -2 | 6
CCCc1cc(-c2n[nH]c(C)c2-c2ccc(C(=O)OCC)o2)c(O)cc1O | -30 | 7 | 1 | x | x | 61
O=C(CN1CCOCC1)N[C@H]1CC[C@H](CCNS(=O)(=O)c2ccccc2F)O[C@@H]1CO | x | x | x | 4 | -1 | x
CC(C)=CCCC1(C)C=Cc2c(c(C)cc3c2[nH]c2cc(O)ccc23)O1 (centres undefined) | 51 | -2 | 107* | x | -4 | 93*
CC1Oc2cc3oc4c(O)c5c(cc4c(=O)c3c(O)c2C1(C)C)C=CC(C)(C)O5 (centres undefined) | x | x | 70* | x | x | -7
COc1ccc(C(=O)OCC(=O)Nc2nnc(-c3ccccc3)o2)cc1 | -16 | 22 | 59* | 1 | 1 | 25
Cc1ccc(C(=O)NCC(=O)OCCOc2ccccc2Cl)cc1 | 8 | 56* | -5 | 11 | x | 5
CN(C)CC(=O)Nc1ccc2c(c1)[C@H]1C[C@H](CC(=O)NCc3ccccc3F)O[C@H](CO)[C@H]1O2 | x | x | x | -5 | -6 | x
S=C(Nc1ccccc1)Nc1nc2ccccc2n1CCOc1ccccc1 | -101 | -13 | 42 | x | -4 | 98*
C[C@H]1CCCCO[C@H](CN(C)C(=O)c2ccncc2)[C@@H](C)CN([C@@H](C)CO)C(=O)c2cc(NC(=O)c3ccccc3)ccc2O1 | x | x | x | x | 5 | x
CCc1ccc(S(=O)(=O)Nc2ccc(O)c3ccccc23)cc1 | -9 | 6 | 8 | 1 | -2 | 92*
O=C(C[C@@H]1CC[C@@H](NC(=O)Nc2ccccc2)[C@@H](CO)O1)NCc1cccc(F)c1 | x | x | x | x | 2 | x
SMILES | PfHsp90 set2 | Rtt109 HAT inh | SKKanGAS inh | FN deposition inh | PglD inh | CSC inhib
Cc1ccc(-n2c(O)c(/C=N/NC(=O)C3COc4ccccc4O3)c3ccccc3c2=O)cc1 (centres undefined) | 4 | 13 | 101* | x | -6 | x
COc1cccc(OCc2cc(/C=N/Nc3ccc(C(=O)O)cc3)ccc2OC)c1 | 6 | 50* | 10 | 7 | 6 | -1
O=C(N/N=C/c1cc([N+](=O)[O-])ccc1O)c1ccc(COc2ccc3c(c2)CCC3)o1 | -13 | -3 | 21 | 1 | -3 | 101*
N#Cc1c(N)nc2c(c1-c1cccc(O)c1)CCCCCC2 | 18 | 6 | -9 | -7 | 3 | 82*
O=C(C=Cc1cccc(O)c1)c1ccccc1O | 104* | 0 | x | -1 | 7 | x
C[C@H]1CCCCO[C@@H](CN(C)C(=O)Nc2ccc(F)cc2)[C@@H](C)CN([C@@H](C)CO)C(=O)c2cc(NS(=O)(=O)c3cn(C)cn3)ccc2O1 | x | x | x | 1 | -1 | x
CCCNC(=O)N(C)C[C@H]1Oc2ncc(C#CC3(O)CCCC3)cc2C(=O)N([C@@H](C)CO)C[C@@H]1C | x | x | x | x | 4 | x
C/C(=N\NC(=O)c1nnn(-c2nonc2N)c1CN1CCCCC1)c1ccccc1O | -10 | -4 | 12 | 6 | 0 | 81*
COc1cccc(N2C(N)=NC(N)=NC2(C)C)c1 | 7 | 9 | 95* | x | x | 1
CC(C)(C)c1cc(C(=O)NNc2ccc(OC(F)(F)F)cc2)n(Cc2ccccc2)n1 | -3 | 0 | 11 | -1 | x | 78*
CS(=O)(=O)Nc1ccc2c(c1)[C@@H]1C[C@H](CC(=O)NCc3ccccn3)O[C@H](CO)[C@@H]1O2 | x | x | x | x | 3 | x
N#C[C@H]1[C@@H](c2ccc(/C=C/c3ccccc3)cc2)[C@@H](CO)N1C(=O)C1CC1 | x | x | x | -1 | 0 | x
COc1ccc(COCC23Oc4ccccc4[C@H]([C@H]2CO)n2c(c4c(c(C(C)=O)c2=O)C(=O)N(C)C4=O)N3C)cc1 | x | x | x | x | -4 | x
CCNC(=O)C[C@H]1CC[C@@H]2[C@@H](COc3ccc(NC(=O)Nc4cccc(OC)c4)cc3C(=O)N2C)O1 | x | x | x | 5 | -5 | x
Cc1nc2c3cc(F)ccc3n(Cc3ccccc3F)c2s1 | -26 | 9 | 11 | 11 | x | 55
CCC1(C)Cc2c(sc3nc(SC)[nH]c(=S)c23)CO1 (centres undefined) | x | x | 85* | x | x | x
c1ccc(CC2CCN(Cc3ccccn3)CC2)cc1 | -15 | 2 | -6 | -8 | x | -3

From PubChem
